Shown is part of a subset that was picked to be rich in hits.
T cell HTS = T cell immune modulators affecting CD8 T cell-vesicle binding. 2C CD8+ T cell-vesicle binding, flow cytometry; active compounds read low. response (vesicle binding), % at 7 µM. actives 0.068% (n = 330,000). AID 2052;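 active = response, share of CD8 T cells binding vesicles, and their 90th percentile fluorescence all below set limits, cut at about 80% in these data, passing the limit was not always enough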;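 also: values below 100% mean blocked vesicle binding to the CD8+ T cells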
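incubation = binding step 1.5 h, 37 °C, antibody labelling 20 min, ice | test system = 2C mouse CD8+ T cells | read-out basis = percent CD8+ FL2 mean versus row control | controls = Peptide-free naked vesicles (low) and QL9 vesicles with 0.7% DMSO vehicle (high) | detection = flow cytometry of vesicle-bound cells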
ALR inh = inhibitors of human sulfhydryl oxidase ALR. P55789. purified ALR, DTT oxidation, H2O2 HRP-luminol luminescence. inhibition, % (no concentration beside the values). actives 3.8% (n = 290,000);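 active = mean replicate inhibition above about 79%, with every replicate also reaching it, limit read from the data; inconclusive = only one of the two criteria met; inactive = mean below limit and not every replicate reaching it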
Target sequence (P55789 whole entry, looked up): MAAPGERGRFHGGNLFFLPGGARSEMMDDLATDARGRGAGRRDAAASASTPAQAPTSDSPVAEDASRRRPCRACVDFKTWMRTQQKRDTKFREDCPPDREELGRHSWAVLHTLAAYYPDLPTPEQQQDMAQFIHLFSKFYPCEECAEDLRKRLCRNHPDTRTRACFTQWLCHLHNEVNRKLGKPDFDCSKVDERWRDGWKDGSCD
Glyco luc inh = N-linked glycosylation inhibition. D54 ERlucT glycosylation luciferase reporter, 24 h; percent of 100 nM tunicamycin response. reporter increase, % at 12.5 µM. actives 0.23% (n = 360,000). AID 588692;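 active = mean luciferase reporter signal, scaled so untreated is 0 and the glycosylation-blocking control 100, at or above a set limit in every replicate; inconclusive = mean reaches the limit but not every replicate does; inactive = mean below the limit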;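 also: luciferase carries N-glycosylation sites so blocking glycosylation raises the light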
Each line names hits and unclear results; the compound was inactive in the other large screens.

Cc1nnc2sc(SCC(=O)Nc3cccc(Cl)c3)nn2c1=O	ALR inh 98
CC1(NC(=O)Cc2ccc(S(=O)(=O)N3CCOCC3)s2)CCS(=O)(=O)C1 (configuration not stated)	none (no result: ALR inh)
CC[C@H]1C(Nc2ccccc2)C[C@@H]2CCN3C(=O)CC[C@H]1[C@H]23 (some centres not stated)	none (no result: T cell HTS, ALR inh)
COc1ccc(CCNC(=O)CS(=O)Cc2nc(-c3ccccc3F)oc2C)cc1OC (configuration not stated)	ALR inh 99
O=C(Nc1ccccc1N1CCCC1)C1CCN(C(=O)c2ccc(Cl)cc2)CC1	none
COc1ccc(-c2nc(CS(=O)CC(=O)NC3CCCC3)c(C)o2)cc1 (configuration not stated)	ALR inh 98.3
CC(=O)c1ccc(N=Nc2ccc(N)cc2)cc1	none
COc1cccc(C2NC(=O)c3sc(=S)n(-c4ccccc4)c3N2)c1 (configuration not stated)	ALR inh 97.4
CC(C)n1c(NCc2nc3ccccc3n2C)nc2ccccc21	none
CCCCOC(=O)Nc1ccc(C(N)=O)cc1	none
COc1ccc(-c2cn[nH]c2N)c(OC)c1	ALR inh 99
COc1cc(/C=C2\C(=O)ON=C2c2ccccc2)cc(Br)c1O	none (no result: ALR inh)
O=C(Nc1ccc(Br)cc1)c1cccc(N2C(=O)C3CCCCC3C2=O)c1 (configuration not stated)	none
Cc1onc(-c2ccccc2)c1C(=O)N(Cc1ccccc1)C(C)C	none (no result: ALR inh)
CC1CCCC(NC(=O)CSc2nnc(C(F)(F)F)n2C)C1C (configuration not stated)	none
CCOC(=O)c1ccc(S(=O)(=O)N2CCC(C(=O)Nc3nnc(C)o3)CC2)cc1	none (no result: T cell HTS, ALR inh)
COc1ccc(-c2nc(CN3CCC(C(=O)N4CCc5ccccc54)CC3)c(C)o2)cc1OC	none
CCOC(=O)C1CCCN(Cc2c(F)cccc2Cl)C1 (configuration not stated)	ALR inh 99
O=C(CSc1nc2[nH]ncc2c(=O)[nH]1)Nc1ccccc1	none
CCC1CCCCN1C(=O)CSc1nc2ncccc2[nH]1 (configuration not stated)	none
C[C@@H]1CN([C@@H](C)CO)C(=O)Cc2cc(NC(=O)C3CCCCC3)ccc2O[C@H]1CN(C)S(=O)(=O)c1ccccc1	none
COc1cc(-c2nc3cccc(C)n3c2NCC2CCCO2)ccc1O (configuration not stated)	ALR inh 99
CCOC(=O)/C(=N/Nc1ccccc1OC)N1CCCc2ccccc21	none
COCCNC(=O)CN1CCOc2ccccc21	none (no result: ALR inh)
O=C(NC(O)C(=O)c1ccccc1)c1cccs1 (configuration not stated)	ALR inh 91.4
COc1cc(C2=NC(CO)(CO)CO2)cc(OC)c1OC	none
CCCOc1ccc2ccccc2c1/C=N/n1c(C)nnc1-n1nc(C)cc1C	Glyco luc inh 27.3
COc1ccccc1NC(=O)CSc1nc2nc(C)cc(C)c2c(=O)[nH]1	ALR inh 90.6
Cc1cccc(N2CCN(C(=O)c3cccc(S(=O)(=O)N4CCOCC4)c3)CC2)c1C	none (no result: T cell HTS, ALR inh)
CCOc1ccc(C(=O)/C=C/c2ccc(OC)c(OC)c2)cc1	ALR inh 97
N#Cc1cccc(-c2csc(C(O)c3ccco3)n2)c1 (configuration not stated)	none (no result: T cell HTS, ALR inh)
c1ccc(C2=Nn3c(nnc3-c3ccncc3)SC2)cc1	none
C[C@H](CO)N1C[C@H](C)[C@@H](CN(C)Cc2ccc(C(=O)O)cc2)Oc2ccc(NC(=O)Cn3cnnn3)cc2C1=O	none (no result: ALR inh)
CSc1ccccc1C(=O)NC(C)c1ccc(-n2ccnc2)cc1 (configuration not stated)	none
COCCN(Cc1ccccc1)C(=O)c1cccc(S(=O)(=O)N2CCCc3ccccc32)c1	none
COc1ccc(NC2CCCN(C(=O)c3ccc4nc(C)c(C)nc4c3)C2)cc1OC (configuration not stated)	none
CC(CC(=O)OCC(=O)Nc1ccc2[nH]c(=O)[nH]c2c1)c1ccccc1 (configuration not stated)	none
CC(Sc1nc2ccccc2n1C)C(=O)Nc1ccc(N2CCOCC2)cc1 (configuration not stated)	ALR inh 95
Cn1c(NC(=O)CCc2ccccc2)cc(=O)n(C)c1=O	none
COc1ccc(S(=O)(=O)N2CCCC2)cc1C(=O)N1CCCCC1	none
Cc1ccc(CNC(=O)C2CCCN(S(=O)(=O)c3cnc[nH]3)C2)cc1 (configuration not stated)	none
COc1ccc(C(=O)N/N=C/C2CC=CCC2)cc1OC (configuration not stated)	ALR inh 92.7
CCOc1cc(C(=O)N(C)CC(=O)Nc2cccc(F)c2)ccc1OCC(=O)N1CCCCC1	none
O=S1(=O)CC(NCc2ccccc2)C(Nc2ccccc2)C1 (configuration not stated)	none
Cc1cc(=O)n(C)c(=O)n1CCCCCCOc1cccc([N+](=O)[O-])c1	none (no result: ALR inh)
